Measurements as given in ChEMBL document CHEMBL4689842, “EUbOPEN Chemogenomics Library wave 1” (2021).
“And” between values parts separate entries of the source, which are not always exact repeats. Equal values may be shown once.

Test system: HEK-293T
Assay: Multiplex assay against HEK293T;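 for Population Tubulin-Different-Phenotype (%): share of the cells with healthy nuclei that show this phenotype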
Type: toxicity, cell-based
Settings: human
Procedure, shortened: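 Imaging took place on a CQ1 microscope at 37°C and 5% CO2 once compound had been added to live cells stained at seeding with Hoechst33342, BioTracker Green Microtubule Cytoskeleton Dye, MitoTracker Red and Annexin V Alexa Fluor 680. CellPathfinder machine-learning gating classed cells as Hoechst high-intensity objects or normal cells, classed normal cells as having healthy, pyknosed or fragmented nuclei, and classed pyknosed cells as mitotic or apoptotic. Tubulin, mitochondrial-mass and membrane-permeability phenotypes are per cents of the healthy-nucleus cells.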

[1] = 12 h, 1 µM, compound concentration 1 uM, replicate 1
[2] = 12 h, 1 µM, compound concentration 1 uM, replicate 2
[3] = 12 h, 10 µM, compound concentration 10 uM, replicate 1
[4] = 12 h, 10 µM, compound concentration 10 uM, replicate 2
[5] = 24 h, 1 µM, compound concentration 1 uM, replicate 1
[6] = 24 h, 1 µM, compound concentration 1 uM, replicate 2
[7] = 24 h, 10 µM, compound concentration 10 uM, replicate 1
[8] = 24 h, 10 µM, compound concentration 10 uM, replicate 2

Compound: CC(=O)O[C@H]1C(=O)[C@@]2(C)[C@H]([C@H](OC(=O)c3ccccc3)[C@]3(O)C[C@H](OC(=O)[C@H](O)[C@@H](NC(=O)c4ccccc4)c4ccccc4)C(C)=C1C3(C)C)[C@]1(OC(C)=O)CO[C@@H]1C[C@@H]2O [PACLITAXEL]
- Population Apoptotic (%) [1]: 21% and 24%
- Population Fragmented Nuclei (%) [1]: 12% and 13%
- Population Healthy Nuclei (%) [1]: 71% and 68%
- Population Hoechst High Intensity Objects (%) [1]: 10% and 14%
- Population Membrane Permeable-Phenotype (%) [1]: 4%
- Population Mitochondria Different-Phenotype (%) [1]: 3% and 4%
- Population Mitotic Cells (%) [1]: 78% and 75%
- Population Normal (%) [1]: 89% and 85%
- Population Pyknosed Nuclei (%) [1]: 15% and 18%
- Population Tubulin-Different-Phenotype (%) [1]: 2%
- Population Apoptotic (%) [2]: 7% and 10%
- Population Fragmented Nuclei (%) [2]: 10% and 8%
- Population Healthy Nuclei (%) [2]: 85% and 87%
- Population Hoechst High Intensity Objects (%) [2]: 1%
- Population Membrane Permeable-Phenotype (%) [2]: 1% and 0%
- Population Mitochondria Different-Phenotype (%) [2]: 5%
- Population Mitotic Cells (%) [2]: 92% and 89%
- Population Normal (%) [2]: 98%
- Population Pyknosed Nuclei (%) [2]: 3% and 4%
- Population Apoptotic (%) [3]: 23% [middle of 4 runs]
- Population Fragmented Nuclei (%) [3]: 15% and 13% and 11% and 10%
- Population Healthy Nuclei (%) [3]: 69% and 72% and 76% and 75%
- Population Hoechst High Intensity Objects (%) [3]: 11% and 7% and 8%
- Population Membrane Permeable-Phenotype (%) [3]: 8% and 5% and 4%
- Population Mitochondria Different-Phenotype (%) [3]: 5% and 4% and 3%
- Population Mitotic Cells (%) [3]: 80% and 77% and 72% and 76%
- Population Normal (%) [3]: 88% and 92% and 91%
- Population Pyknosed Nuclei (%) [3]: 14% [middle of 4 runs]
- Population Tubulin-Different-Phenotype (%) [3]: 2% and 3%
- Population Apoptotic (%) [4]: 12% and 6% and 9%
- Population Fragmented Nuclei (%) [4]: 8% and 14%
- Population Healthy Nuclei (%) [4]: 86% and 81% and 85%
- Population Hoechst High Intensity Objects (%) [4]: 1% and 3% and 2%
- Population Membrane Permeable-Phenotype (%) [4]: 1% and 0%
- Population Mitochondria Different-Phenotype (%) [4]: 7%
- Population Mitotic Cells (%) [4]: 87% and 93% and 90%
- Population Normal (%) [4]: 98% and 96% and 97%
- Population Pyknosed Nuclei (%) [4]: 4% and 3%
- Population Tubulin-Different-Phenotype (%) [4]: 4% and 1%
- Population Apoptotic (%) [5]: 10% and 29%
- Population Fragmented Nuclei (%) [5]: 12% and 13%
- Population Healthy Nuclei (%) [5]: 79%
- Population Hoechst High Intensity Objects (%) [5]: 7% and 8%
- Population Membrane Permeable-Phenotype (%) [5]: 8% and 7%
- Population Mitochondria Different-Phenotype (%) [5]: 2% and 4%
- Population Mitotic Cells (%) [5]: 89% and 70%
- Population Normal (%) [5]: 92% and 91%
- Population Pyknosed Nuclei (%) [5]: 8% and 7%
- Population Tubulin-Different-Phenotype (%) [5]: 2% and 4%
- Population Apoptotic (%) [6]: 7%
- Population Fragmented Nuclei (%) [6]: 24% and 32%
- Population Healthy Nuclei (%) [6]: 73% and 65%
- Population Hoechst High Intensity Objects (%) [6]: 3% and 4%
- Population Membrane Permeable-Phenotype (%) [6]: 5% and 3%
- Population Mitochondria Different-Phenotype (%) [6]: 1% and 0%
- Population Mitotic Cells (%) [6]: 92%
- Population Normal (%) [6]: 96% and 95%
- Population Pyknosed Nuclei (%) [6]: 1%
- Population Apoptotic (%) [7]: 22% [middle of 4 runs]
- Population Fragmented Nuclei (%) [7]: 15% [middle of 4 runs]
- Population Healthy Nuclei (%) [7]: 80% and 78% and 81% and 79%
- Population Hoechst High Intensity Objects (%) [7]: 5% and 3% and 6%
- Population Membrane Permeable-Phenotype (%) [7]: 10% and 7%
- Population Mitochondria Different-Phenotype (%) [7]: 2% and 3%
- Population Mitotic Cells (%) [7]: 77% and 76% and 82% and 79%
- Population Normal (%) [7]: 94% and 96% and 93%
- Population Pyknosed Nuclei (%) [7]: 4% and 5% and 6% and 7%
- Population Tubulin-Different-Phenotype (%) [7]: 4% and 5%
- Population Fragmented Nuclei (%) [8]: 30% [middle of 4 runs]
- Population Healthy Nuclei (%) [8]: 73% and 69% and 60% and 67%
- Population Hoechst High Intensity Objects (%) [8]: 4%
- Population Membrane Permeable-Phenotype (%) [8]: 3% and 2%
- Population Mitochondria Different-Phenotype (%) [8]: 1% and 0%
- Population Mitotic Cells (%) [8]: 87% and 96% and 93% and 98%
- Population Normal (%) [8]: 95%
- Population Pyknosed Nuclei (%) [8]: 1% and 2%
- Population Tubulin-Different-Phenotype (%) [8]: 2%

Compound: CNC(=O)c1cc(Oc2ccc(NC(=O)Nc3cc(C(C)(C)C)nn3-c3ccc4ncccc4c3)c(F)c2)ccn1 [REBASTINIB]
- Population Apoptotic (%) [1]: 22%
- Population Fragmented Nuclei (%) [1]: 22%
- Population Healthy Nuclei (%) [1]: 66%
- Population Hoechst High Intensity Objects (%) [1]: 15%
- Population Membrane Permeable-Phenotype (%) [1]: 11%
- Population Mitochondria Different-Phenotype (%) [1]: 4%
- Population Mitotic Cells (%) [1]: 77%
- Population Normal (%) [1]: 84%
- Population Pyknosed Nuclei (%) [1]: 10%
- Population Tubulin-Different-Phenotype (%) [1]: 3%
- Total Cell Count [1]: 638
- Population Apoptotic (%) [2]: 11%
- Population Fragmented Nuclei (%) [2]: 11%
- Population Healthy Nuclei (%) [2]: 85%
- Population Hoechst High Intensity Objects (%) [2]: 4%
- Population Membrane Permeable-Phenotype (%) [2]: 7%
- Population Mitochondria Different-Phenotype (%) [2]: 3%
- Population Mitotic Cells (%) [2]: 88%
- Population Normal (%) [2]: 95%
- Population Pyknosed Nuclei (%) [2]: 3%
- Population Tubulin-Different-Phenotype (%) [2]: 6%
- Total Cell Count [2]: 1893
- Population Apoptotic (%) [3]: 29%
- Population Fragmented Nuclei (%) [3]: 11%
- Population Healthy Nuclei (%) [3]: 41%
- Population Hoechst High Intensity Objects (%) [3]: 16%
- Population Membrane Permeable-Phenotype (%) [3]: 13%
- Population Mitochondria Different-Phenotype (%) [3]: 34%
- Population Mitotic Cells (%) [3]: 70%
- Population Normal (%) [3]: 83%
- Population Pyknosed Nuclei (%) [3]: 46%
- Population Tubulin-Different-Phenotype (%) [3]: 88%
- Total Cell Count [3]: 515
- Population Apoptotic (%) [4]: 35%
- Population Fragmented Nuclei (%) [4]: 3%
- Population Healthy Nuclei (%) [4]: 78%
- Population Hoechst High Intensity Objects (%) [4]: 6%
- Population Membrane Permeable-Phenotype (%) [4]: 9%
- Population Mitochondria Different-Phenotype (%) [4]: 55%
- Population Mitotic Cells (%) [4]: 64%
- Population Normal (%) [4]: 93%
- Population Pyknosed Nuclei (%) [4]: 18%
- Population Tubulin-Different-Phenotype (%) [4]: 97%
- Total Cell Count [4]: 672
- Population Apoptotic (%) [5]: 13%
- Population Fragmented Nuclei (%) [5]: 19%
- Population Healthy Nuclei (%) [5]: 74%
- Population Hoechst High Intensity Objects (%) [5]: 12%
- Population Membrane Permeable-Phenotype (%) [5]: 23%
- Population Mitochondria Different-Phenotype (%) [5]: 2%
- Population Mitotic Cells (%) [5]: 86%
- Population Normal (%) [5]: 87%
- Population Pyknosed Nuclei (%) [5]: 5%
- Population Tubulin-Different-Phenotype (%) [5]: 3%
- Total Cell Count [5]: 727
- Population Apoptotic (%) [6]: 3%
- Population Fragmented Nuclei (%) [6]: 28%
- Population Healthy Nuclei (%) [6]: 69%
- Population Hoechst High Intensity Objects (%) [6]: 8%
- Population Membrane Permeable-Phenotype (%) [6]: 9%
- Population Mitochondria Different-Phenotype (%) [6]: 0%
- Population Mitotic Cells (%) [6]: 96%
- Population Normal (%) [6]: 91%
- Population Pyknosed Nuclei (%) [6]: 1%
- Population Tubulin-Different-Phenotype (%) [6]: 7%
- Total Cell Count [6]: 2966
- Population Apoptotic (%) [7]: 46%
- Population Fragmented Nuclei (%) [7]: 14%
- Population Healthy Nuclei (%) [7]: 44%
- Population Hoechst High Intensity Objects (%) [7]: 15%
- Population Membrane Permeable-Phenotype (%) [7]: 8%
- Population Mitochondria Different-Phenotype (%) [7]: 58%
- Population Mitotic Cells (%) [7]: 53%
- Population Normal (%) [7]: 84%
- Population Pyknosed Nuclei (%) [7]: 40%
- Population Tubulin-Different-Phenotype (%) [7]: 92%
- Total Cell Count [7]: 485
- Population Apoptotic (%) [8]: 43%
- Population Fragmented Nuclei (%) [8]: 3%
- Population Healthy Nuclei (%) [8]: 81%
- Population Hoechst High Intensity Objects (%) [8]: 5%
- Population Membrane Permeable-Phenotype (%) [8]: 7%
- Population Mitochondria Different-Phenotype (%) [8]: 63%
- Population Mitotic Cells (%) [8]: 56%
- Population Normal (%) [8]: 94%
- Population Pyknosed Nuclei (%) [8]: 15%
- Population Tubulin-Different-Phenotype (%) [8]: 98%
- Total Cell Count [8]: 674
